Laboratory results published in ChEMBL document CHEMBL1123408, “Influence of alkyl-chain fluorination on the action of mammary tumor inhibiting 2,3-bis(hydroxyphenyl)butanes and 2,3-bis(hydroxyphenyl)but-2-enes” (1986).
Values joined by “and” are separate entries in the source; they are usually repeats but may differ in a detail not shown here. Equal entries are not always repeated.

Assays:
[1] = target: T1, Estrogen receptor (Mus musculus) (UniProt O08537+P19785); test: Anti-uterotrophic effect in mice at 500 ug dose; format: functional
Procedure, shortened: (§1)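 Immature female NMRI mice, 20 days old (14.5 ± 1.2 g), randomized into groups of 10. Each received a daily sc injection of compound in 0.1 mL olive oil for 3 days, given together with estrone. Uteri were taken 24 h after the last injection, fixed in Bouin's solution, washed, dried and weighed. The read-out was inhibition of estrone-stimulated uterine growth.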

[2] = target: T1, Estrogen receptor (Mus musculus); test: (§2) Uterotrophic effect in mice at 100 ug dose; format: functional, tissue-based; set-up: unit not given here; conditions: Uterus
Procedure, shortened: (§3)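 Immature female NMRI mice, 20 days old, 10 per group, given daily sc injections of 0.1 mL olive oil solution for 3 days. Uteri removed 24 h after the last dose, fixed in Bouin's solution, washed, dried and weighed. Antiestrogenic testing measured inhibition of estrone-stimulated uterine growth.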

[3] = target: T1, Estrogen receptor (Mus musculus); test: (§4) Uterotrophic effect in mice at 0 ug dose; format: functional, tissue-based; set-up: unit not given here; conditions: Uterus; procedure, shortened: as §3
[4] = target: T1, Estrogen receptor (Mus musculus); test: Uterotrophic effect in mice at 5 ug dose; format: functional, tissue-based; conditions: Uterus; procedure, shortened: as §3
[5] = target: T1, Estrogen receptor (Mus musculus); test: (§5) Uterotrophic effect in mice at 10 ug dose; format: functional, tissue-based; conditions: Uterus; procedure, shortened: as §3
[6] = target: T1, Estrogen receptor (Mus musculus); test: Uterotrophic effect in mice at 500 ug dose; format: functional, tissue-based; set-up: unit not given here; conditions: Uterus; procedure, shortened: as §3
[7] = target: T1, Estrogen receptor (Mus musculus); test: as §2; format: functional, tissue-based; set-up: unit not given here; conditions: Uterus; procedure, shortened: as §3; remark: listed apart in the source
[8] = target: T1, Estrogen receptor (Mus musculus); test: Uterotrophic effect in mice at 25 ug dose; format: functional, tissue-based; set-up: unit not given here; conditions: Uterus; procedure, shortened: as §3
[9] = target: T1, Estrogen receptor (Mus musculus); test: Uterotrophic effect in BD2F mice bearing transplantable hormone dependent MXT at 13.80 mg dose; format: functional, tissue-based; conditions: Uterus
Procedure, shortened: (§6)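 MXT-bearing female BD2F1 mice (10 per group) dosed sc in olive oil three times weekly for 6 weeks from the day after tumor transplantation. Uteri excised at sacrifice and dry weight determined; values given as mean ± SD.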

[10] = target: T1, Estrogen receptor (Mus musculus); test: as §4; format: functional, tissue-based; set-up: unit not given here; conditions: Uterus; procedure, shortened: as §3; remark: listed apart in the source
[11] = target: T1, Estrogen receptor (Mus musculus); test: Uterotrophic effect in BD2F mice bearing transplantable hormone dependent MXT at 2.76 mg dose; format: functional, tissue-based; conditions: Uterus; procedure, shortened: as §6
Mus musculus [12] = species on record: Mus musculus; test: Relative average tumor wet weight in treated compared to untreated mice at 2.76 mg dose; format: functional
Procedure, shortened: (§7)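 Syngeneic female BD2F1 mice (8–10 weeks) received sc trocar implants of 1–2-mm³ MXT tumor pieces, 10 per group. Treatment began the next day: sc doses in olive oil (solution or suspension), three times weekly for 6 weeks. Tamoxifen-treated control group included. Tumor wet weight measured at sacrifice; expressed as % T/C versus untreated controls.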

[13] = target: T1, Estrogen receptor (Mus musculus); test: (§8) Uterotrophic effect in mice at 1000 ug dose; format: functional, tissue-based; set-up: unit not given here; conditions: Uterus; procedure, shortened: as §3
Mus musculus [14] = species on record: Mus musculus; test: Relative average tumor wet weight in treated compared to untreated mice at 13.80 mg dose; format: functional
Procedure, shortened: (§9)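 MXT mammary tumor pieces of 1-2 mm³ from syngeneic donors were implanted sc by trocar into female BD2F₁ mice aged 8-10 weeks (20.0 ± 1.7 g), groups of 10. From the next day, compound in olive oil was given sc three times weekly for 6 weeks. Tumor wet weight was measured at the end and expressed as % T/C.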

[15] = target: T1, Estrogen receptor (Mus musculus); test: Anti-uterotrophic effect in mice at 25 ug dose; format: functional; procedure, shortened: as §1
[16] = target: T1, Estrogen receptor (Mus musculus); test: as §5; format: functional, tissue-based; set-up: unit not given here; conditions: Uterus; procedure, shortened: as §3
[17] = target: T1, Estrogen receptor (Mus musculus); test: (§10) Uterotrophic effect in mice at 1 ug dose; format: functional, tissue-based; conditions: Uterus; procedure, shortened: as §3
[18] = target: T1, Estrogen receptor (Mus musculus); test: Uterotrophic effect in BD2F mice bearing transplantable hormone dependent MXT at 2.77 mg dose; format: functional, tissue-based; procedure, shortened: as §6
Mus musculus [19] = species on record: Mus musculus; test: Relative average tumor wet weight in treated compared to untreated mice at 2.77 mg dose; format: functional; procedure, shortened: as §7
[20] = target: T1, Estrogen receptor (Mus musculus); test: Uterotrophic effect in mice at 0.1 ug dose; format: functional, tissue-based; set-up: unit not given here; conditions: Uterus; procedure, shortened: as §3
[21] = target: T1, Estrogen receptor (Mus musculus); test: as §10; format: functional, tissue-based; set-up: unit not given here; conditions: Uterus; procedure, shortened: as §3
[22] = target: T1, Estrogen receptor (Mus musculus); test: as §2; format: functional, tissue-based; conditions: Uterus; procedure, shortened: as §3
[23] = target: T1, Estrogen receptor (Mus musculus); test: Uterotrophic effect in BD2F mice bearing transplantable hormone dependent MXT at 13.84 mg dose; format: functional, tissue-based; procedure, shortened: as §6
Mus musculus [24] = species on record: Mus musculus; test: Relative average tumor wet weight in treated compared to untreated mice at 13.84 mg dose; format: functional; procedure, shortened: as §9
[25] = target: T1, Estrogen receptor (Mus musculus); test: as §8; format: functional, tissue-based; conditions: Uterus; procedure, shortened: as §3
[26] = target: T1, Estrogen receptor (Mus musculus); test: Anti-uterotrophic effect in mice at 5 ug dose; format: functional; procedure, shortened: as §1
Rattus norvegicus [27] = test: Percent change in body weight in DMBA-Induced Hormone-Dependent Mammary Carcinoma rats at 18 mg/kg dose; format: functional
Rattus norvegicus [28] = test: Final tumor number in DMBA-Induced Hormone-Dependent Mammary Carcinoma in rats at 36 mg/kg dose; format: functional
Rattus norvegicus [29] = test: Percent unchanged tumors in DMBA-Induced Hormone-Dependent Mammary Carcinoma in rats at 18 mg/kg dose; format: functional
Rattus norvegicus [30] = test: Percent unchanged tumors in DMBA-Induced Hormone-Dependent Mammary Carcinoma in rats at 72 mg/kg dose; format: functional
Rattus norvegicus [31] = test: Percent change in body weight in DMBA-Induced Hormone-Dependent Mammary Carcinoma rats at 72 mg/kg dose; format: functional
Rattus norvegicus [32] = test: Percent change in total tumor area in DMBA-Induced Hormone-Dependent Mammary Carcinoma rats at 72 mg/kg dose; format: functional
Rattus norvegicus [33] = test: Percent partial remission in DMBA-Induced Hormone-Dependent Mammary Carcinoma in rats at 72 mg/kg dose; format: functional
Rattus norvegicus [34] = test: Percent complete remission in DMBA-Induced Hormone-Dependent Mammary Carcinoma in rats at 18 mg/kg dose; format: functional
Rattus norvegicus [35] = test: Final tumor number in DMBA-Induced Hormone-Dependent Mammary Carcinoma in rats at 72 mg/kg dose; format: functional
Rattus norvegicus [36] = test: Percent progression in DMBA-Induced Hormone-Dependent Mammary Carcinoma in rats at 36 mg/kg dose; format: functional
Rattus norvegicus [37] = test: Percent change in total tumor area in DMBA-Induced Hormone-Dependent Mammary Carcinoma rats at 36 mg/kg dose; format: functional
Rattus norvegicus [38] = test: Percent partial remission in DMBA-Induced Hormone-Dependent Mammary Carcinoma in rats at 36 mg/kg dose; format: functional
Rattus norvegicus [39] = test: Percent complete remission in DMBA-Induced Hormone-Dependent Mammary Carcinoma in rats at 36 mg/kg dose; format: functional
Rattus norvegicus [40] = test: Final tumor number in DMBA-Induced Hormone-Dependent Mammary Carcinoma in rats at 18 mg/kg dose; format: functional
Rattus norvegicus [41] = test: Percent progression in DMBA-Induced Hormone-Dependent Mammary Carcinoma in rats at 72 mg/kg dose; format: functional
Rattus norvegicus [42] = test: Percent change in body weight in DMBA-Induced Hormone-Dependent Mammary Carcinoma rats at 36 mg/kg dose; format: functional
[43] = target: T1, Estrogen receptor (Mus musculus); test: Uterotrophic effect in mice at 5000 ug dose; format: functional, tissue-based; conditions: Uterus, in the assay text read “50 ug” for “5000 ug”; procedure, shortened: as §3
Rattus norvegicus [44] = test: Initial tumor number in DMBA-Induced Hormone-Dependent Mammary Carcinoma in rats at 72 mg/kg dose; format: functional
Rattus norvegicus [45] = test: Initial tumor number in DMBA-Induced Hormone-Dependent Mammary Carcinoma in rats at 36 mg/kg dose; format: functional
Rattus norvegicus [46] = test: Percent partial remission in DMBA-Induced Hormone-Dependent Mammary Carcinoma in rats at 18 mg/kg dose; format: functional
Rattus norvegicus [47] = test: Percent change in total tumor area in DMBA-Induced Hormone-Dependent Mammary Carcinoma rats at 18 mg/kg dose; format: functional
Rattus norvegicus [48] = test: Percent progression in DMBA-Induced Hormone-Dependent Mammary Carcinoma in rats at 18 mg/kg dose; format: functional
Rattus norvegicus [49] = test: Initial tumor number in DMBA-Induced Hormone-Dependent Mammary Carcinoma in rats at 18 mg/kg dose; format: functional
Rattus norvegicus [50] = test: Percent unchanged tumors in DMBA-Induced Hormone-Dependent Mammary Carcinoma in rats at 36 mg/kg dose; format: functional
Rattus norvegicus [51] = test: Percent complete remission in DMBA-Induced Hormone-Dependent Mammary Carcinoma in rats at 72 mg/kg dose; format: functional

T1 sequence (O08537 whole entry, looked up): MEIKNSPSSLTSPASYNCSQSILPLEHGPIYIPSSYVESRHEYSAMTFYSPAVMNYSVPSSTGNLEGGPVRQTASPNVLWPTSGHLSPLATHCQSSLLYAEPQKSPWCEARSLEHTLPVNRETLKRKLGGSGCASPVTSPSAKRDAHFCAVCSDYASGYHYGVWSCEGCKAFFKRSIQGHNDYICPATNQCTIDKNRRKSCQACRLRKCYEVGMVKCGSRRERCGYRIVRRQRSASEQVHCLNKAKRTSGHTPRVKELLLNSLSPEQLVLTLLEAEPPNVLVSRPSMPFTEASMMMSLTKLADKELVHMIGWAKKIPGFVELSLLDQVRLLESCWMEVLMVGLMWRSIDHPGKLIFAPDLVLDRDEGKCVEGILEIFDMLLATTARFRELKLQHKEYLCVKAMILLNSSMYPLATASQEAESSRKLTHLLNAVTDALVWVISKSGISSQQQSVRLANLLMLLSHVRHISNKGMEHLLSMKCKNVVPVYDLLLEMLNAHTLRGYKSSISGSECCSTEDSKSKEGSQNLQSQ
T1 sequence (P19785 whole entry, looked up): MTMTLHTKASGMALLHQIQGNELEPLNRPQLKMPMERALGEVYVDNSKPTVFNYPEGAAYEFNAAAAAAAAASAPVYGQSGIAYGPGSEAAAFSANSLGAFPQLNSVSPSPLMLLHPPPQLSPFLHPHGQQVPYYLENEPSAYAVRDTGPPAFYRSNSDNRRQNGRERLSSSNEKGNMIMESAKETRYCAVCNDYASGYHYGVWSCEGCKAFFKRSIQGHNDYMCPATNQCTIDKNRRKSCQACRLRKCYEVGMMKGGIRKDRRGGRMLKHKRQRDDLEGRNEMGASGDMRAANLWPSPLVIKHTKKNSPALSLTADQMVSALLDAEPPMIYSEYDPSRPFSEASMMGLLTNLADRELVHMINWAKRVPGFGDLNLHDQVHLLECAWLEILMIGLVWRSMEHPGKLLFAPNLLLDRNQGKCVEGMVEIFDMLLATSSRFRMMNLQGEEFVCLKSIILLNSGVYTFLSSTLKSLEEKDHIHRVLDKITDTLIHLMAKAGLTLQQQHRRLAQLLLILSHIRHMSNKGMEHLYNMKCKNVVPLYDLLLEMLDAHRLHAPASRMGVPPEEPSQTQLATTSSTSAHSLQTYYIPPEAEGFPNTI

C/C(=C(/C)c1cccc(O)c1)c1cccc(O)c1
inhibition [1]: 27.2%
Effect [2]: 43.5
Effect [3]: 12.9
Effect [4]: 37.2
Effect [5]: 12.2
Effect [6]: 33.1
Effect [7]: 13.8
Effect [8]: 42.3
Effect [9]: 88.4
Effect [10]: 13.3
Effect [11]: 80.7
TC (Mus musculus [12]): 88%
Effect [13]: 12.8
TC (Mus musculus [14]): 69.9%

C/C(=C(/C)c1ccc(O)cc1)c1ccc(O)cc1 [DIMETHYLSTILBESTROL]
inhibition [15]: 30.1%
Effect [2]: 39.8
Effect [3]: 14.8
Effect [4]: 39.2
Effect [6]: 48.7
Effect [7]: 35.9
Effect [8]: 32
Effect [9]: 70.4
Effect [10]: 16.7
Effect [11]: 74.7
TC (Mus musculus [12]): 69.5%
Effect [13]: 41.8
Effect [16]: 25.4
Effect [17]: 20.6
TC (Mus musculus [14]): 46.2%

C[C@H](c1ccc(O)cc1)[C@@H](C)c1ccc(O)cc1
Uterus effect [18]: 79.9
TC (Mus musculus [19]): 68.5%
inhibition [15]: 14.1%
Effect [20]: 17.7
Effect [2]: 45.1
Effect [3]: 14.8
Effect [4]: 33.6
Effect [21]: 22.6
Effect [22]: 42.2
Effect [6]: 56.5
Uterus effect [23]: 77.6
Effect [8]: 36
Effect [10]: 11.8
TC (Mus musculus [24]): 23.1%
Effect [25]: 34.8
inhibition [26]: 23.8%
Effect [16]: 28

C[C@H](c1cccc(O)c1)[C@@H](C)c1cccc(O)c1
Change in weight (Rattus norvegicus [27]): 2.4%
TC (Mus musculus [19]): 106%
No. of tumors (Rattus norvegicus [28]): 12
Tumors (Rattus norvegicus [29]): 24%
Effect [20]: 38.5 [middle of 4 runs]
Tumors (Rattus norvegicus [30]): 16%
Change in weight (Rattus norvegicus [31]): 0.9%
Change in tumor area % (Rattus norvegicus [32]): 6%
Effect [3]: 11.2 and 9.9 and 10.5
Effect [4]: 36.5
Tumors (Rattus norvegicus [33]): 25%
Tumors (Rattus norvegicus [34]): 14%
Effect [6]: 29
No. of tumors (Rattus norvegicus [35]): 22
Effect ([23]; Uterus): 73.5
Tumors (Rattus norvegicus [36]): 24%
Change in tumor area % (Rattus norvegicus [37]): 105%
Effect [7]: 12.6
Tumors (Rattus norvegicus [38]): 9%
Tumors (Rattus norvegicus [39]): 29%
Effect [10]: 11.9
Effect [11]: 86.9
No. of tumors (Rattus norvegicus [40]): 16
Tumors (Rattus norvegicus [41]): 25%
Change in weight (Rattus norvegicus [42]): 1.6%
Effect [13]: 13.1
Effect [43]: 34.3
TC (Mus musculus [24]): 66.5%
No. of tumors (Rattus norvegicus [44]): 26
No. of tumors (Rattus norvegicus [45]): 22
Tumors (Rattus norvegicus [46]): 11%
Change in tumor area % (Rattus norvegicus [47]): 188%
Tumors (Rattus norvegicus [48]): 51%
Effect [16]: 12.4
No. of tumors (Rattus norvegicus [49]): 21
Effect [17]: 11.7
Tumors (Rattus norvegicus [50]): 38%
Tumors (Rattus norvegicus [51]): 34%
